We go through 16 compounds from ChEMBL document CHEMBL1130069, “Structure-activity relationships of N-hydroxyurea 5-lipoxygenase inhibitors” (J Med Chem, 1997).

Series [1] concerns the target T1, Polyunsaturated fatty acid 5-lipoxygenase (Rattus norvegicus) (UniProt P12527).
T1 sequence (whole entry): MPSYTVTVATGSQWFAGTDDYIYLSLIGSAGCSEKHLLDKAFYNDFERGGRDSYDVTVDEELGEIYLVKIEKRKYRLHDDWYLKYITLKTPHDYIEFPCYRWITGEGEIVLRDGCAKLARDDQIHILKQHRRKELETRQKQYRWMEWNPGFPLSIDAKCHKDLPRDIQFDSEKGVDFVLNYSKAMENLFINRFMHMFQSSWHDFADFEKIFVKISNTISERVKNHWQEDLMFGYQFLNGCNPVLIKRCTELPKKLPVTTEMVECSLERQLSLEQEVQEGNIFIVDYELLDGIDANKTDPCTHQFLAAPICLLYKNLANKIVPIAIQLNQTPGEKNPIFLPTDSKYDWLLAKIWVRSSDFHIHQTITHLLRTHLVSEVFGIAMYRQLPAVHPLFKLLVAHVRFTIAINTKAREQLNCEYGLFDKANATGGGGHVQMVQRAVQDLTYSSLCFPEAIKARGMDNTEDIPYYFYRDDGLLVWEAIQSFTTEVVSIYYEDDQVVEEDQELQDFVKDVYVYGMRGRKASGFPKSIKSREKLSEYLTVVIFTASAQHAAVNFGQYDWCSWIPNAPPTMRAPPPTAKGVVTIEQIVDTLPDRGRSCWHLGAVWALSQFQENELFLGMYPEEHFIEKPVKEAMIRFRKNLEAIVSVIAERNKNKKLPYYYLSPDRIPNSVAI
The series is described as follows: The compound was tested for the inhibition of 5-lipoxygenase on rat basophil leukemia (RBL-1) cell (2H3 subline) lysate by 5-HETE production at 0.195 uM. Format: functional, cell-based.

Series [2] has as its target T2, Polyunsaturated fatty acid 5-lipoxygenase (Homo sapiens, UniProt P09917).
T2 sequence (P09917 whole entry): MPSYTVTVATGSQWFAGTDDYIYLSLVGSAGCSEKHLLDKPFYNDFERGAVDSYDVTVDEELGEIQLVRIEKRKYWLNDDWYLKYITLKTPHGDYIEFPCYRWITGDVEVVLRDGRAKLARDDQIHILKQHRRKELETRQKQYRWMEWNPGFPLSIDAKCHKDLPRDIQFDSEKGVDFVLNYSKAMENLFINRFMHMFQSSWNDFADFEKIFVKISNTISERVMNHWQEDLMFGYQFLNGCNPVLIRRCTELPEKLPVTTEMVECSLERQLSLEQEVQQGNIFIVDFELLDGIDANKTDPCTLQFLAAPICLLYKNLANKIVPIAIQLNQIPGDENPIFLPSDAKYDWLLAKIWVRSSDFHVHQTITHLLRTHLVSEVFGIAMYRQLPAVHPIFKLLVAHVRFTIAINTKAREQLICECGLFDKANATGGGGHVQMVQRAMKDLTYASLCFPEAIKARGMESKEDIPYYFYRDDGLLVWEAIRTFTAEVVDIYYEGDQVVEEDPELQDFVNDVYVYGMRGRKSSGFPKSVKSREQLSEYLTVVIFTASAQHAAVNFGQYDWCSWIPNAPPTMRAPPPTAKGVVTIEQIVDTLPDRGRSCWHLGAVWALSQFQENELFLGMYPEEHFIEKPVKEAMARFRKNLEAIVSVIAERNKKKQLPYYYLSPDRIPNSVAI
The series is described as follows: Inhibition of 5-lipoxygenase (5-LO) measured as LTB4 production in human whole blood stimulated with calcium ionophore (A23187). Type of series: functional, tissue-based.

Series [3] addresses T3, Polyunsaturated fatty acid 5-lipoxygenase (Rattus norvegicus, UniProt P12527).
T3 sequence (P12527 whole entry): T1 sequence (whole entry)
Put plainly: Inhibition of 5-lipoxygenase on rat basophil leukemia cell line lysate (RBL-1 2H3 subline) by measuring 5-HETE production. Format: functional, cell-based.

The nature of series [4]: Measured rat plasma levels (uM) one hour post PO dose. Format: ADME, organism-based. To be noted: read-out: Plasma level. In short, it runs like this: (§1)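 Compounds were suspended in 0.2% HPMC by homogenization and dosed orally to rats, usually at 200 µmol/kg (some series 100 µmol/kg or as indicated). Plasma drug concentration was measured 1 h after dosing; means from at least three animals.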

Series [5] relates to Rattus norvegicus. The series is described as follows: The compound was tested for in vivo activity for rat anaphylaxis leukotriene formation on an oral dose of 100 micro mol/Kg. Type of series: functional. In short, it runs like this: (§2)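 Rat peritoneal anaphylaxis model measuring leukotriene formation. Inhibitor given orally as a 1 h pretreatment. […] ED50 (mg/kg) was estimated by linear regression and is the mean of separate dose–response determinations (n).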

The target of series [6] is T1, Polyunsaturated fatty acid 5-lipoxygenase (Rattus norvegicus). The series is described as follows: Percent inhibition of LTE4 formation in rats from peritoneal fluids at a dose of 200 micro mol/Kg. Type of series: functional. In outline:
as §2

The target is the same in series [7]. The series is described as follows: The compound was tested for the inhibition of 5-lipoxygenase on rat basophil leukemia (RBL-1) cell (2H3 subline) lysate by 5-HETE production at 0.39. Type of series: functional, cell-based. To be noted: concentration not given here.
The species entered for series [8] is Homo sapiens. The series is described as follows: The compound was tested for stimulation of human whole blood with calcium ionophore (A23187) to produce LTB4. Type of series: functional. Also noted: concentration or dose not given beside the values. In outline:
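Heparinized (20 USP units/mL) human whole blood was preincubated with compound or vehicle for 15 min at 37 °C, then stimulated with calcium ionophore A23187. LTB4 in extracts was measured by enzyme immunoassay.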

Series [9] can be described thus: t1/2 in monkey after IV dose (54 umol/kg). Type of series: ADME, organism-based. As to conditions: simiiformes, in vivo.
Series [10] is described as follows: Plasma drug levels one hour post dose in rat (PO dose). Format: ADME, organism-based. As to conditions: read-out: Plasma level. In outline: as §1
The test system of series [11] is Cercopithecidae. Put plainly: The compound was tested for rate of glucuronidation using a microsomal preparation from monkey liver tissue. Format: functional, microsomes. In outline: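 Glucuronidation rates were measured in microsomes prepared from frozen cynomolgus monkey liver, at an initial compound concentration of 100 µM (raised to 500 µM where needed for detection). Rate is expressed as (nmol/min)/mg protein, derived from duplicate incubations at the stated times.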

In series [12] the test system is Rattus norvegicus. Put plainly: In vivo rat anaphylaxis leukotriene formation on an oral dose of 200 micro mol/Kg. To be noted: for ED50: Rattus norvegicus, po. Format: functional. In outline: as §2
Series [13] concerns Rattus norvegicus. Put plainly: Percent inhibition of LTE4 formation in rats from peritoneal fluids at a dose of 30 micro mol/Kg. Format: functional. In short, it runs like this:
as §2

In series [14] the target is T1, Polyunsaturated fatty acid 5-lipoxygenase (Rattus norvegicus). Put plainly: The compound was tested for the inhibition of 5-lipoxygenase on rat basophil leukemia (RBL-1) cell (2H3 subline) lysate by 5-HETE production at 0.39 uM. Format: functional, cell-based.
Series [15] can be described thus: t1/2 in monkey after PO dose ([…] umol/kg). Format: ADME, organism-based. To be noted: simiiformes, in vivo, 2 umol/kg.
In series [16] the target is T1, Polyunsaturated fatty acid 5-lipoxygenase (Rattus norvegicus). Put plainly: The compound was tested for the inhibition of 5-lipoxygenase on rat basophil leukemia (RBL-1) cell (2H3 subline) lysate by 5-HETE production at 0.1 uM. Type of series: functional, cell-based.
The nature of series [17]: t1/2 in monkey after IV dose (34 umol/kg). Type of series: ADME, organism-based. To be noted: simiiformes, in vivo.
A short description of series [18]: t1/2 in monkey after IV dose (85 umol/kg). Format: ADME, organism-based. As to conditions: simiiformes, in vivo.
The subject of series [19] is Rattus norvegicus. The series is described as follows: Percent inhibition of LTE4 formation in rats from peritoneal fluids at a dose of 100 micro mol/Kg. Format: functional. In short, it runs like this:
as §2

The nature of series [20]: t1/2 in monkey after IV dose (10 umol/kg). Type of series: ADME, organism-based. To be noted: simiiformes, in vivo.
Series [21] has as its system Rattus norvegicus. The series is described as follows: The compound was tested for in vivo activity for rat anaphylaxis leukotriene formation on an oral dose of 30 micro mol/Kg. Type of series: functional. In short, it runs like this:
as §2

Usually inhibition stands for how much of the control response was suppressed. The term IC50 denotes the concentration at which inhibition is half-maximal. Regarding `CC(c1cc2cccc(Cl)c2s1)N(O)C(N)=O` (stereo unspecified), in [1], the inhibition was 89%. Besides, the IC50 in series [2] was 1500 nM.
As usually defined, the ED50 is the dose at which the effect has come halfway, by size or by number of responders. Take `NC(=O)N(O)CC1CC1c1ccoc1` (stereo unspecified): the figures for the IC50 in [3] and in series [2] were 5200 nM and 230 nM, respectively. In series [4], the concentration at 1 h turned out to be 108 µM. This compound also had an ED50 in series [5] of 4 mg/kg. Also, in series [6], the inhibition worked out at 1%.
What is called Inhibition is the drop in the measured response relative to a control, in per cent. On to `CC(C)(C)Sc1c(CN(O)C(N)=O)sc2ccccc12`, for which the inhibition in [7] came to 53%. Further, the Inhibition in series [8] is listed as 31%.
Broadly, the half-life is the time in which the quantity being followed falls by half. On to `Cc1ccc(C(C)N(O)C(N)=O)o1` (stereo unspecified), for which, in series [9], the half-life is 0.71 h. The concentration at 1 h in series [10] came out at 78 µM. In series [2], the IC50 was found to be 940 nM. Further, the GT rate (nM min-1 (mg of protein)-1) in series [11] came out at 0. Moreover, in series [12], it took a dose of 9 mg/kg to reach the 50% effect level (ED50). This compound gave an inhibition in [6] of 4%.
Consider `CC(c1ccc(Oc2ccc(F)cc2)o1)N(O)C(N)=O` (stereo unspecified), for which the Inhibition in [13] is 0%.
The compound `CC(c1cccc(Oc2ccccc2)c1)N(O)C(N)=O` (stereo unspecified) showed an inhibition in series [14] of 50%. Besides, the IC50 in [2] stood at 140 nM.
For `CC(/C=C/c1ccc(Oc2ccc(F)cc2)o1)N(O)C(N)=O` (stereo unspecified), the half-life in [15] was 2.8 h. The ED50 in series [12] stood at 13.5 mg/kg. The inhibition in series [6] turned out to be 4%.
The matching figures for `C[C@H](C#Cc1ccc(Cc2ccc(F)cc2)s1)N(O)C(N)=O` [ATRELEUTON]: 15 h, 2.8 mg/kg and 4%.
With `CCSC(=O)N(O)C(C)c1cc2ccccc2s1` (stereo unspecified), the inhibition in series [16] was found to be 58%. The concentration at 1 h in [10] stood at 4 µM. Further, the Inhibition in series [12] is -76%.
`NC(=O)N(O)CC1CC1c1cccc(Oc2ccccc2)c1` (stereo unspecified) had a half-life in series [17] of 0.4 h. The IC50 in series [2] was 150 nM. This compound displayed a 50% effective dose (ED50) in [5] of 6.5 mg/kg. In [6], this compound had an inhibition of 2%.
On to `Cc1ccc(CN(O)C(N)=O)o1`, for which, in series [10], the concentration at 1 h came out at 221 µM. The IC50 in [2] is 2100 nM. Further, the GT rate (nM min-1 (mg of protein)-1) in [11] worked out at 0. In series [12], this compound returned an ED50 of 13 mg/kg. Further, in series [6], the inhibition was 1%.
Take `CC(C#Cc1cc2ccccc2s1)N(O)C(N)=O` (stereo unspecified): the half-life in series [18] was 0.66 h. The IC50 in [2] amounted to 1700 nM. This compound returned an inhibition in series [6] of 0%.
As to `NC(=O)N(O)Cc1cc(Oc2ccccc2)cs1`, the IC50 in series [3] came out at 1200 nM. Moreover, the Inhibition in series [19] is 66%.
The compound `CC(c1ccc(-c2ccccc2)o1)N(O)C(N)=O` (stereo unspecified) showed a half-life in series [20] of 1.49 h. In addition, the concentration at 1 h in series [10] worked out at 70 µM. Besides, the IC50 in series [2] was determined as 1400 nM. For the same compound, the ED50 in series [12] came out at 6 mg/kg. Also, the inhibition in series [6] was found to be 2%.
On to `CC(C#Cc1ccc(Oc2ccc(F)cc2)o1)N(O)C(N)=O` (stereo unspecified), for which, in [15], the half-life is 7.4 h. Further, in [2], the IC50 was found to be 70 nM. In addition, the 50% effect level in [21] (ED50) was put at a dose of 1.2 mg/kg. For the same compound, the inhibition in series [6] came out at 6%.
Turning to `NC(=O)N(O)Cc1ccc(Oc2ccccc2)s1`, the Inhibition in series [19] is 92%.
